In the RNAGym collection of RNA variant scans (doi:10.1002/anie.201605470) one finds self-cleavage data, which are given here for 109 variants.

First the molecules themselves.
B1: Osa-1-4 twister ribozyme (parent)
chain: CCGCCUAACACUGCCAAUGCCGGUCCCAAGCCCGGAUAAAAGUGGAGGGGGCGG

The variants in this data set derive from B1. In words: self-cleavage, relative activity (ratio to wild type); higher = more cleavage; co-transcriptional. An outline of the steps: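 In vitro transcription at 37 °C for 2 h allowed the twister ribozyme to cleave itself as it was made. Its 54-nucleotide Oryza sativa template had been synthesised with 97 % wild-type base and 1 % of each other base at the 48 positions downstream of the cleavage site. A template-switching oligonucleotide was used for reverse transcription, followed by PCR amplification and deep sequencing. Whether reads carried upstream sequence set the cleavage status, and relative activity is the fraction cleaved normalised to wild type.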
Turning to C52U G48A, the self-cleavage was found to be 0.15. Regarding C52U U12G, the self-cleavage is 0.78.

With C52U U12C, the self-cleavage worked out at 0.65.

Take C52U U12A: the self-cleavage worked out at 0.99. As for C52G U37A, the self-cleavage was determined as 0.81. For the variant C52G U37C, the self-cleavage amounted to 1.05.

In the case of C52G U37G, the self-cleavage is 1.02.

For the variant C52U U18C, the self-cleavage stood at 1. The same measure for C52U U18A: 0.97. In the case of C52U U18G, the self-cleavage came out at 0.86. As for G54U U43G, the figure is 0.7; as for G54U U43A, 0.84; as for G54U U43C, 0.7. As to G54A U37C, the self-cleavage was 0.98. As for G54A U37A, the figure is 0.73; as for G54A U37G, 1. Consider G53U U12G, for which the self-cleavage was 0.07.

Take G53U U12A: the self-cleavage was determined as 0.12.

Turning to G53U U12C, the self-cleavage turned out to be 0.13. As for G53A U37A, the figure is 0.57; as for G53A U37G, 0.97; as for G53A U37C, 0.97. Turning to C52U G19C, the self-cleavage turned out to be 0.18. As for C52U G19A, the figure is 0.93; as for C52U G19U, 0.48. As for C52U G54C, the figure is 0.94; as for C52U G54A, 0.98; as for C52U G54U, 1.03. Consider G53C U43G, for which the self-cleavage turned out to be 0.07. The same measure for G53C U43A: 0.08; for G53C U43C: 0.07. For the variant G54A U18A, the self-cleavage amounted to 0.88. With G54A U18C, the self-cleavage worked out at 0.93.

Regarding G54A U18G, the self-cleavage is 0.71.

Turning to C52U C9A, the self-cleavage came out at 0.62. As for C52U C9G, the figure is 0.95; as for C52U C9U, 0.87; as for G54C U12C, 0.57. Regarding G54C U12G, the self-cleavage stood at 0.32.

Take G54C U12A: the self-cleavage is 0.43.

Consider G53A U24G, for which the self-cleavage was determined as 0.03.

On to G53A U24A, for which the self-cleavage is 0.09. As for G53A U24C, the figure is 0.08; as for C52G G47U, 0.29; as for C52G G47A, 0.28.

For C52G G47C, the self-cleavage amounted to 0.11. The same measure for G53C G54C: 0.08; for G53C G54U: 0.25; for G53C G54A: 0.1. As for C52U G23C, the figure is 0.06.

As for C52U G23U, the self-cleavage came to 0.25. As for C52U G23A, the self-cleavage amounted to 0.68.

For G53C U24C, the self-cleavage turned out to be 0.03. On to G53C U24G, for which the self-cleavage came to 0.01. As for G53C U24A, the figure is 0.04; as for C52G G44C, 0.9. As for C52G G44U, the figure is 0.9. The same measure for C52G G44A: 0.98; for G54A U43C: 0.58.

Turning to G54A U43A, the self-cleavage came to 0.84. For G54A U43G, the self-cleavage was found to be 0.69. The same measure for C52U U43G: 0.88. The same measure for C52U U43A: 1. As for C52U U43C, the figure is 0.62; as for C52G G49A, 0.2. Regarding C52G G49U, the self-cleavage amounted to 0.13. For the variant C52G G49C, the self-cleavage is 0.07. As for G54U U37G, the figure is 0.98; as for G54U U37C, 1.02; as for G54U U37A, 0.73.

With C52G G45A, the self-cleavage amounted to 0.27. Regarding C52G G45U, the self-cleavage was found to be 0.14. The same measure for C52G G45C: 0.1; for C52G G48C: 0.1; for C52G G48U: 0.09.

With C52G G48A, the self-cleavage turned out to be 0.13. As for G54U U12C, the figure is 0.67; as for G54U U12G, 0.4.

Consider G54U U12A, for which the self-cleavage came out at 0.62. The same measure for G53A G54C: 0.66; for G53A G54A: 0.62; for G53A G54U: 0.79. Regarding G53U U43C, the self-cleavage worked out at 0.15. For the variant G53U U43A, the self-cleavage worked out at 0.2.

As to G53U U43G, the self-cleavage came out at 0.13. As for G53U U24G, the figure is 0.03; as for G53U U24C, 0.06; as for G53U U24A, 0.06. For C52G G53U, the self-cleavage stood at 0.44. Take C52G G53A: the self-cleavage was 0.57.

Take C52G G53C: the self-cleavage turned out to be 0.24. As for G53U U18A, the figure is 0.41. The same measure for G53U U18G: 0.39; for G53U U18C: 0.3; for C52U G53A: 1. The same measure for C52U G53U: 0.9; for C52U G53C: 0.17; for C52G G51A: 0.84. For the variant C52G G51C, the self-cleavage is 0.41. Turning to C52G G51U, the self-cleavage stood at 0.48.

Turning to C52U G49A, the self-cleavage is 0.21.

On to C52U G49U, for which the self-cleavage turned out to be 0.15. As for C52U G49C, the figure is 0.07; as for C52U G51C, 0.13; as for C52U G51U, 0.54. The same measure for C52U G51A: 0.88; for C52U U24C: 0.56; for C52U U24A: 0.33. Take C52U U24G: the self-cleavage stood at 0.03.
